Experimental data from ChEMBL document CHEMBL1124306, “New "ofloxacin" type antibacterial agents. Incorporation of the spiro cyclopropyl group at N-1” (J Med Chem, 1988).
≈ marks a conversion by molar mass, not a printed value.

Assays:
Format in all cases: functional
Streptococcus pyogenes = assay: Inhibition of growth of Streptococcus pyogenes
Escherichia coli [1] = assay: Inhibition of growth of Escherichia coli vogel
Staphylococcus aureus [2] = assay: Inhibition of growth of Staphylococcus aureus (resistant)
Klebsiella pneumoniae = assay: Inhibition of growth of Klebsiella pneumonia
Providencia rettgeri = assay: Inhibition of growth of Proteus rettgeri
Mus musculus [3] = assay: In vivo protective dose (PD50) in mice against Escherichia coli Vogel when administered subcutaneously; settings: sc, read-out: PD50
Mus musculus [4] = assay: In vivo protective dose (PD50) in mice against Escherichia coli Vogel when administered perorally; settings: po, read-out: PD50
Staphylococcus aureus [5] = assay: Inhibition of growth of Staphylococcus aureus (sensitive)
Pseudomonas aeruginosa = assay: Inhibition of growth of Pseudomonas aeruginosa
Enterobacter cloacae = assay: Inhibition of growth of Entero. cloacae
Enterococcus faecalis = assay: Inhibition of growth of Streptococcus faecalis
Escherichia coli [6] = assay: Inhibition of growth of Escherichia coli H560
Streptococcus pneumoniae = assay: Inhibition of growth of Streptococcus pneumonia
Escherichia coli [7] = assay: Minimum concentration of the drug needed to produce linear DNA at an intensity relative to oxolinic acid(at 10 ug/mL); settings: read-out: I50
Summary of the method: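 DNA gyrase from Escherichia coli H560, assayed by a previously published procedure. The end point is the lowest drug concentration giving linear DNA at an intensity matching the oxolinic acid reference at 10 μg/mL.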

Structure (SMILES)	MIC (Streptococcus pyogenes) [µg/mL]	MIC (Escherichia coli [1]) [µg/mL]	MIC (Staphylococcus aureus [2]) [µg/mL]	MIC (Klebsiella pneumoniae) [µg/mL]	MIC (Providencia rettgeri) [µg/mL]	ED50 (Mus musculus [3]) [mg/kg]	ED50 (Mus musculus [4]) [mg/kg]	MIC (Staphylococcus aureus [5]) [µg/mL]	MIC (Pseudomonas aeruginosa) [µg/mL]	MIC (Enterobacter cloacae) [µg/mL]	MIC (Enterococcus faecalis) [µg/mL]	MIC (Escherichia coli [6]) [µg/mL]	MIC (Streptococcus pneumoniae) [µg/mL]	IC50 (Escherichia coli [7]) [µg/mL]
CCNCC1CCN(c2c(F)cc3c(=O)c(C(=O)O)cn4c3c2OCC4C)C1 (stereo unspecified)	0.006 (≈ 0.0154 µM)	0.1 (≈ 0.257 µM)	0.2 (≈ 0.514 µM)	0.4 (≈ 1.03 µM)	0.4 (≈ 1.03 µM)	11	> 100	0.006 (≈ 0.0154 µM)	0.8 (≈ 2.05 µM)	0.2 (≈ 0.514 µM)	0.05 (≈ 0.128 µM)	0.05 (≈ 0.128 µM)	0.025 (≈ 0.0642 µM)	
CC1COc2c(N3CCC(CN(C)C)C3)c(F)cc3c(=O)c(C(=O)O)cn1c23 (stereo unspecified)	0.05 (≈ 0.128 µM)	0.2 (≈ 0.514 µM)	0.2 (≈ 0.514 µM)	0.4 (≈ 1.03 µM)	0.8 (≈ 2.05 µM)	2.6	6.2	0.05 (≈ 0.128 µM)	3.1 (≈ 7.96 µM)	0.4 (≈ 1.03 µM)	0.4 (≈ 1.03 µM)	0.2 (≈ 0.514 µM)	0.05 (≈ 0.128 µM)	3 (≈ 7.7 µM)
CN(C)CC1CCN(c2c(F)cc3c(=O)c(C(=O)O)cn4c3c2OCC42CC2)C1 (stereo unspecified)	0.4 (≈ 0.996 µM)	0.4 (≈ 0.996 µM)	0.8 (≈ 1.99 µM)	0.8 (≈ 1.99 µM)	3.1 (≈ 7.72 µM)	6.3	16	0.2 (≈ 0.498 µM)	6.3 (≈ 15.7 µM)	0.8 (≈ 1.99 µM)	0.8 (≈ 1.99 µM)	0.8 (≈ 1.99 µM)	0.4 (≈ 0.996 µM)	11.2 (≈ 28 µM)
O=C(O)c1cn2c3c(c(N4CCNCC4)c(F)cc3c1=O)OCC21CC1	12.5 (≈ 34.8 µM)	0.8 (≈ 2.23 µM)	6.3 (≈ 17.5 µM)	0.8 (≈ 2.23 µM)	1.6 (≈ 4.45 µM)			1.6 (≈ 4.45 µM)	0.8 (≈ 2.23 µM)	0.4 (≈ 1.11 µM)	6.3 (≈ 17.5 µM)	0.4 (≈ 1.11 µM)	12.5 (≈ 34.8 µM)	11.2 (≈ 31.3 µM)
CCNCC1CCN(c2c(F)cc3c(=O)c(C(=O)O)cn4c3c2OCC42CC2)C1 (stereo unspecified)	0.05 (≈ 0.125 µM)	0.8 (≈ 1.99 µM)	1.6 (≈ 3.99 µM)	3.1 (≈ 7.72 µM)	3.1 (≈ 7.72 µM)			0.1 (≈ 0.249 µM)	6.3 (≈ 15.7 µM)	0.8 (≈ 1.99 µM)	0.8 (≈ 1.99 µM)	1.6 (≈ 3.99 µM)	0.05 (≈ 0.125 µM)	5.5 (≈ 13.7 µM)
CC1COc2c(N3CCNCC3)c(F)cc3c(=O)c(C(=O)O)cn1c23 (stereo unspecified) [DESMETHYL-OFLOXACIN]	0.4 (≈ 1.15 µM)	0.2 (≈ 0.576 µM)	3.1 (≈ 8.92 µM)	0.2 (≈ 0.576 µM)	0.4 (≈ 1.15 µM)			0.4 (≈ 1.15 µM)	1.6 (≈ 4.61 µM)	0.1 (≈ 0.288 µM)	6.3 (≈ 18.1 µM)	0.1 (≈ 0.288 µM)	3.1 (≈ 8.92 µM)	3 (≈ 8.64 µM)
CC1COc2c(N3CCN(C)CC3)c(F)cc3c(=O)c(C(=O)O)cn1c23 (stereo unspecified) [OFLOXACIN]	0.8 (≈ 2.21 µM)	0.1 (≈ 0.277 µM)	0.4 (≈ 1.11 µM)	0.1 (≈ 0.277 µM)	0.2 (≈ 0.553 µM)	0.8	2	0.1 (≈ 0.277 µM)	0.4 (≈ 1.11 µM)	0.1 (≈ 0.277 µM)	0.8 (≈ 2.21 µM)	0.05 (≈ 0.138 µM)	0.8 (≈ 2.21 µM)	2.25 (≈ 6.23 µM)
